Measured values reported in ChEMBL document CHEMBL2331234, “Novel analgesic/anti-inflammatory agents: 1,5-diarylpyrrole nitrooxyalkyl ethers and related compounds as cyclooxygenase-2 inhibiting nitric oxide donors” (J Med Chem, 2013).
The source made the active and inactive calls. The rule behind the calls is not given here.

Tests used:
Rattus norvegicus [1] = experiment: Antiinflammatory activity in Sprague-Dawley/Wistar rat assessed as decrease in carrageenan-induced paw edema at 20 mg/kg, po administered 3 hrs 30 mins after carrageenan-challenge measured after 60 mins (reference value: 2.48 +/- 0.06 mL); format: functional
Rattus norvegicus [2] = experiment: Antiinflammatory activity in Sprague-Dawley/Wistar rat assessed as decrease in carrageenan-induced paw edema at 10 mg/kg, po administered 3 hrs 30 mins after carrageenan-challenge measured after 60 mins (reference value: 2.48 +/- 0.06 mL); format: functional
Rattus norvegicus [3] = experiment: Antiinflammatory activity in Sprague-Dawley/Wistar rat assessed as decrease in carrageenan-induced hyperalgesia at 20 mg/kg, po administered 4 hrs after carrageenan-challenge measured after 120 mins (reference value: 31.4 +/- 3.7 g); format: functional
Rattus norvegicus [4] = experiment: Antiinflammatory activity in Sprague-Dawley/Wistar rat assessed as decrease in carrageenan-induced hyperalgesia at 10 mg/kg, po administered 4 hrs after carrageenan-challenge measured after 30 mins (reference value: 34.8 +/- 3.0 g); format: functional
Rattus norvegicus [5] = experiment: Antiinflammatory activity in Sprague-Dawley/Wistar rat assessed as decrease in carrageenan-induced hyperalgesia at 20 mg/kg, po administered 4 hrs after carrageenan-challenge measured after 60 mins (reference value: 33.9 +/- 3.7 g); format: functional
[6] = target: T1, Prostaglandin G/H synthase 2 (Homo sapiens, UniProt P35354); experiment: (§1) Inhibition of COX2 in human whole blood assessed as reduction in LPS-induced PGE2 generation pre-treated prior to LPS-challenge
T1 sequence (P35354 whole entry): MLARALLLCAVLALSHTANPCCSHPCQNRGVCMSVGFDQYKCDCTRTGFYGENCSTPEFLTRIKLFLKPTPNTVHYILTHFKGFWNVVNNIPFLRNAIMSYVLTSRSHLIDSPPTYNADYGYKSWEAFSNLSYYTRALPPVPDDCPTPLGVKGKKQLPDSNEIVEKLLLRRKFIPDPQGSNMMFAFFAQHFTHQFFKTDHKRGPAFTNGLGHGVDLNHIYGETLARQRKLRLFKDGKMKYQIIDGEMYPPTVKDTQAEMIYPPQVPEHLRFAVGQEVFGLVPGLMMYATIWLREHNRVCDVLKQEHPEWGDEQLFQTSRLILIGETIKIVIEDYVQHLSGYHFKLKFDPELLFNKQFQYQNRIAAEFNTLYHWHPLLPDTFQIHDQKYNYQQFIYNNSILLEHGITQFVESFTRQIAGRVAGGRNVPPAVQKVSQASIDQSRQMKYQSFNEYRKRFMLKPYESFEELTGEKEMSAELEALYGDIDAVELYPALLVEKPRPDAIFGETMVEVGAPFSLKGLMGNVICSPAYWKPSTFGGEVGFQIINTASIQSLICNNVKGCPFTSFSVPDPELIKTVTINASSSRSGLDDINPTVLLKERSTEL
Summary of the method: (§2)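 Heparinized whole blood came from three healthy volunteers pretreated with aspirin 300 mg 48 h before sampling to suppress platelet COX-1. Compounds in DMSO were added at 0.1-300 µM final. Blood was incubated with LPS 10 µg/mL for 24 h at 37 °C. Plasma PGE2 was measured by RIA.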

[7] = target: T2, Prostaglandin G/H synthase 2 (Homo sapiens) (UniProt P35354); experiment: as §1; summary of the method: as §2
T2 sequence (whole entry): T1 sequence (P35354 whole entry)

Rattus norvegicus [8] = experiment: Antiinflammatory activity in Sprague-Dawley/Wistar rat assessed as decrease in carrageenan-induced hyperalgesia at 10 mg/kg, po administered 4 hrs after carrageenan-challenge measured after 60 mins (reference value: 33.9 +/- 3.7 g); format: functional
Aorta [9] = experiment: Vasorelaxant activity in Wistar rat endothelium-removed thoracic aortic rings assessed as reduction of KCl-induced vasoconstriction at 0.001 uM to 10 uM treated after KCl-challenge in presence of guanylate cyclase inhibitor 1H-[1,2,4]-oxadiazolo[4,3-a]quinoxalin-1-one; format: functional, tissue-based
Summary of the method: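 Endothelium-denuded aortic rings from male Wistar rats (250-350 g) were preincubated with ODQ 1 µM. Rings were contracted with KCl 30 mM, then given 3-fold increasing concentrations from 1 nM to 10 µM. Emax is the % relaxation of KCl tone. pIC50 was calculated when efficacy reached 50%, from 6-10 experiments.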

Aorta [10] = experiment: Vasorelaxant activity in Wistar rat endothelium-removed thoracic aortic rings assessed as reduction of KCl-induced vasoconstriction treated after KCl-challenge; format: functional, tissue-based
Summary of the method: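 Thoracic aortic rings from male Wistar rats (250-350 g), endothelium removed by rubbing; removal confirmed as <10% relaxation to ACh 10 µM in KCl 30 mM-contracted rings. Rings contracted with KCl 30 mM; at plateau, 3-fold increasing compound concentrations (1 nM-10 µM) added. Isometric tension recorded. Emax given as % of KCl tone; pIC50 as -log molar concentration halving that tone. 6-10 experiments; also run with ODQ 1 µM.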

Bos taurus = organism: Bos taurus; experiment: (§3) Inhibition of interleukin 1 beta-induced glycosaminoglycan release in bovine articular cartilage of metacarpophalangeal joints of feet treated 48 hrs after interleukin 1beta-challenge by DMB colorimetric assay; format: functional
Summary of the method: (§4)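 Bovine metacarpophalangeal cartilage slices (about 100 mg per well) were cultured in serum-free DMEM at 37 °C, 5% CO2, with medium changed on days 1 and 2. On day 3 the slices were challenged with IL-1β 30 ng/mL plus compound for 48 h. GAG release was measured by the DMB (Farndale) assay and expressed as % of IL-1β alone, n = 3. EC50 is given with 95% CI.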

[11] = as §3; format: functional, Bos taurus; summary of the method: as §4
Rattus norvegicus [12] = experiment: Antiinflammatory activity in Sprague-Dawley/Wistar rat assessed as decrease in carrageenan-induced hyperalgesia at 10 mg/kg, po administered 4 hrs after carrageenan-challenge measured after 120 mins (reference value: 31.4 +/- 3.7 g); format: functional
Mus musculus = experiment: Antinociceptive activity in po dosed Swiss albino mouse assessed as reduction in number of acetic acid-induced writhing counted 5 mins after acetic acid challenge counted for 10 mins; format: functional; details: read-out: MED
Summary of the method: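 Male Swiss albino mice (23-25 g) dosed orally, then given 0.6% acetic acid (10 mL/kg) ip. Stretching movements counted for 10 min, starting 5 min after the acetic acid. Control group received CMC. At least 7 mice/group; mean ± SEM, ANOVA with Fisher's PLSD.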

[13] = target: Prostaglandin G/H synthase 1 (Homo sapiens, UniProt P23219); experiment: Inhibition of COX1 in human whole blood assessed as reduction in TXB2 generation
Summary of the method: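 Clotting assay in whole blood from three healthy volunteers with no NSAID for 2 weeks. Compounds in DMSO were added at 0.1-300 µM final. Blood clotted in glass tubes at 37 °C for 1 h. Serum TXB2 was measured by RIA as a reflection of platelet COX-1 activity driven by endogenous thrombin.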

J774 = experiment: Selectivity index, ratio of IC50 for COX1 in mouse J774 cells […]; format: cell-based
Rattus norvegicus [14] = experiment: Antiinflammatory activity in Sprague-Dawley/Wistar osteoarthritis model rat assessed as decrease in monoiodoacetate-induced hyperalgesia at 20 mg/kg, po bid for 14 days administered from day of monoiodoacetate-challenge […] post by paw pressure test (reference value: 32.6 +/- 2.9 g); format: functional

Chain of Prostaglandin G/H synthase 1 (P23219 whole entry): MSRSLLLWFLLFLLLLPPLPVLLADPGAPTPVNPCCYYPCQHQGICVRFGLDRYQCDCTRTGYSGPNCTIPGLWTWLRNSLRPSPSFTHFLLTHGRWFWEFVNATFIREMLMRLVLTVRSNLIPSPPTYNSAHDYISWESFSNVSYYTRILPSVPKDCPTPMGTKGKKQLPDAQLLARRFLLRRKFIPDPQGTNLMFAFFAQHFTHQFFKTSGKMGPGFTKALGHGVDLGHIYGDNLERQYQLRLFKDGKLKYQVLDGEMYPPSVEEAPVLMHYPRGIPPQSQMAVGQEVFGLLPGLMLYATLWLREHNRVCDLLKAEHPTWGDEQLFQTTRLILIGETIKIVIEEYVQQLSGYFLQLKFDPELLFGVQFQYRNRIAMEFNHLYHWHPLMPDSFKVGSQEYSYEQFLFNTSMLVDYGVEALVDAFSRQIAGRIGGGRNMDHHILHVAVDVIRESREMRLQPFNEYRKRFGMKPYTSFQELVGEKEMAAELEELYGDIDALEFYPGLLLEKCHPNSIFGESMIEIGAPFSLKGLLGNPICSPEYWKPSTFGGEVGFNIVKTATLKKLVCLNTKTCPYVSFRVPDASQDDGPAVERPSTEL

**Q.** For `Cc1c(CCOCCO[N+](=O)[O-])cc(-c2ccc(S(C)(=O)=O)cc2)n1-c1ccc(F)cc1`, which Activity (Rattus norvegicus [1]) is on record?
**A.** 1.92 mL

**Q.** What about the Activity (Rattus norvegicus [2]) of the same compound?
**A.** 1.87 mL

**Q.** What about the Activity (Rattus norvegicus [3]) of the same compound?
**A.** 43.8 g

**Q.** What about the Activity (Rattus norvegicus [4]) of the same compound?
**A.** 55.1 g

**Q.** And the Activity (Rattus norvegicus [5])?
**A.** 49.2 g

**Q.** What about the IC50 [6] of the same compound?
**A.** 0.64 µM

**Q.** What about the IC80 [7] of the same compound?
**A.** 2.26 µM

**Q.** What about the inhibition [7] of the same compound?
**A.** Dose-dependent effect

**Q.** And the Activity (Rattus norvegicus [8])?
**A.** 52.6 g

**Q.** What about the Activity (Aorta [9]) of the same compound?
**A.** inactive

**Q.** What about the IC50 (Aorta [10]) of the same compound?
**A.** ≥ 10 µM

**Q.** What about the pIC50 (Aorta [10]) of the same compound?
**A.** Dose-dependent effect

**Q.** And the inhibition (Bos taurus)?
**A.** Dose-dependent effect

**Q.** What about the IC50 [11] of the same compound?
**A.** 1.5 µM

**Q.** And the Activity (Rattus norvegicus [12])?
**A.** 48.3 g

**Q.** What about the minimal effective dose (Mus musculus) of the same compound?
**A.** 10 mg/kg

**Q.** And the IC50 [13]?
**A.** 31.2 µM

**Q.** And the IC80 [13]?
**A.** 63.3 µM

**Q.** And the inhibition [13]?
**A.** Dose-dependent effect

**Q.** What about the Ratio IC50 (J774) of the same compound?
**A.** > 714

**Q.** What about the Activity (Rattus norvegicus [14]) of the same compound?
**A.** 43.5 g
